The results in this text go back to ChEMBL document CHEMBL2029291, “Synthesis and structure-activity relationships of new quinolone-type molecules against Trypanosoma brucei” (J Med Chem, 2012).

For data set [1], the system named is Trypanosoma brucei brucei. Briefly: Antitrypanosomal activity against Trypanosoma brucei brucei TC221 […] after 72 hrs by alamar blue assay. The format is functional, organism-based. To be noted: TC221, 72 h. The method in brief: (§1)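 Trypomastigote T. b. brucei TC 221 grown in Baltz medium, seeded at 10⁴ per mL and exposed to graded compound concentrations (dissolved in DMSO or 0.1 M NaOH). Incubated at 37 °C, 5% CO₂ for 72 h, with a reading also taken at 48 h. AlamarBlue absorbance read at 550/630 nm. IC50 by linear interpolation; duplicate tests, mean and SD.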
On the technique in general: Resazurin is reduced to fluorescent resorufin, in cell work by metabolically active cells.

Data set [2] is described as follows: Selectivity index, ratio of IC50 for mouse J774.1 cells to IC50 for Trypanosoma brucei rhodesiense STIB900. The format is toxicity. To be noted: read-out: Ratio IC50. In outline: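 Selectivity index is the J774.1 IC50 divided by the trypanosome IC50. J774.1 macrophages were kept in complete Click RPMI, washed, and plated in phenol red-free RPMI with compound. AlamarBlue was added and plates were read 24 and 48 h later. Absorbance without compound was set as 100% growth.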

The nature of data set [3]: Aqueous solubility of the compound in 10% Cremophore RH40. The data set is classed as physicochemical. The note with it: buffer. The method in brief: (§2)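 Water solubility was assessed after adding 10% Tween 80 or 10% Cremophor RH40 to the compound.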
Data set [4] relates to Trypanosoma brucei brucei. Briefly: Cell cycle arrest in GFP-labeled Trypanosoma brucei brucei assessed as increase in segregated 1K1N cell population at IC50 concentration after 42 hrs by DAPI staining-based fluorescence microscopic analysis.
Data set [5] relates to Trypanosoma brucei rhodesiense. Briefly: Antitrypanosomal activity against Trypanosoma brucei rhodesiense STIB900 […] after 48 hrs by alamar blue assay. The format is functional, organism-based.
A short description of data set [6]: Aqueous solubility of the compound in 10% Tween 80. The data set is classed as physicochemical. To be noted: buffer. The method in brief:
as §2

Data set [7] in a line: Lipophilicity, log P of the compound by RP-HPLC analysis. The format is physicochemical. In outline: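 LogP by RP-HPLC on a C18 Inertsil ODS-2 column. Mobile phase was methanol/10 mM phosphate buffer pH 7.4 (70:30) at 1.5 mL/min. Samples were at 4 μg/mL, detected at 254.4 nm, and run in duplicate. Capacity ratio was calculated as k′ = (tr − to)/to.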
A short description of data set [8]: Chemical stability of the compound in 35% cremophore RH40, 45% capmul MCM C8, 10% triethylcitrate and 10% ethanol after 24 hrs. The format is physicochemical. The method in brief:
(§3)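 Oral preconcentrate of Cremophor RH40 (35%), Capmul MCM C8 (45%), triethylcitrate (10%) and ethanol (10%) was tested for dissolving compound at 10 mg/mL. Stability of the emulsion formed in aqueous solution was observed over time.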

In data set [9] the test system is Trypanosoma brucei rhodesiense. Briefly: Antitrypanosomal activity against Trypanosoma brucei rhodesiense STIB900 infected in NMRI mouse at 50 mg/kg, po administered on day 3 to 6 post infection measured every second day up to 6 days post infection. Also on record: dose 50 mg/kg. The format is functional, organism-based. In outline:
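Acute mouse model with T. b. rhodesiense STIB900-infected NMRI mice. Compound was given orally as a 1:1 aqueous dilution of a 10 mg/mL preconcentrate (Cremophor RH40 35%, Capmul MCM C8 45%, triethylcitrate 10%, ethanol 10%). An untreated control group was included. Parasitemia was checked every second day to day 6, and survival was recorded. Aparasitemic survivors at 60 days were counted as cured.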

A short description of data set [10]: Cytotoxicity against mouse J774.1 cells after 48 hrs by alamar blue assay. The format is cell-based. To be noted: J774.1, 48 h. In outline:
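J774.1 macrophages kept in complete Click RPMI, detached by scraping, PBS-washed, suspended at 2 × 10⁶ cells/mL and plated in phenol-red-free RPMI with or without compound. AlamarBlue added and absorbance read 24 and 48 h later. Compound-free wells taken as 100% growth. Effects of cell density, incubation time and DMSO level were controlled. Tested in duplicate.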

Data set [11] in a line: Selectivity index, ratio of IC50 for mouse J774.1 cells to IC50 for Trypanosoma brucei brucei TC221. The note with it: read-out: Ratio IC50. The format is toxicity.
Data set [12] deals with Trypanosoma brucei. The experiment in a line: Antitrypanosomal activity in topoisomerase 2-knockout BSF Trypanosoma brucei assessed as assessed as shrinkage of kinetoplast over time at IC50 concentration after 72 hrs by […]. The format is functional, organism-based. In outline: (§4)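 RNAi against mitochondrial topoisomerase II in the BSF mitochondrion marker line. A 500 bp topoII fragment in p2T7-177 was transfected by nucleofection, with puromycin selection at 0.3 μg/mL. RNAi was induced with 1 μg/mL tetracycline. Knockdown was confirmed by Northern blot at 24 h, with tubulin as reference. Growth and DAPI-stained kinetoplast loss were followed over time.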

In data set [13] the test system is Trypanosoma brucei. The experiment in a line: Antitrypanosomal activity in topoisomerase 2-knockout BSF Trypanosoma brucei assessed as assessed as shrinkage of kinetoplast over time at IC50 concentration after 48 hrs by […]. The format is functional, organism-based. In outline:
as §4

In data set [14] the test system is Trypanosoma brucei brucei. Briefly: Antitrypanosomal activity against Trypanosoma brucei brucei TC221 […] after 48 hrs by alamar blue assay. The note with it: TC221, 48 h. The format is functional, organism-based. The method in brief:
as §1

Data set [15] can be described thus: Aqueous solubility of the compound in 35% cremophore RH40, 45% capmul MCM C8, 10% triethylcitrate and 10% ethanol. The format is physicochemical. To be noted: buffer. The method in brief: as §3

Activity calls are given as the source filed them. The rule behind the calls is not given here.

In general, IC50 refers to the concentration needed to halve the response being measured. A higher IC50 goes with a need for much substance. Broadly, the logP is the decadic logarithm of the partition coefficient of the neutral form, usually between octanol and water. Take `CCCCn1cc(C(=O)NCc2ccccc2)c(=O)c2cc(F)c(N3CCOCC3)cc21`: the IC50 is 50 nM in data set [1], 9 nM in data set [5], 57000 nM in data set [10] and 47 nM in data set [14]. Further, the selectivity ratio in data set [2] amounted to 6330; in data set [11], 1140. Moreover, the solubility result in data set [3] is reported as “Insoluble”; in data set [6], “Insoluble”; in data set [15], “soluble”. Besides, the outcome (in data set [4]; with Trypanosoma brucei [12]; with Trypanosoma brucei [13]) was Active. In data set [7], this compound yielded a logP of 2.4. Moreover, the Stability entry in [8] is reported as “Stable”. The outcome in data set [9] was inactive.
For the compound `O=C(O)c1cn(C2CC2)c2cc(N3CCNCC3)c(F)cc2c1=O`, the outcome in [4] was Active.
Consider `CCCCn1cc(C(=O)NCc2ccc(OC)cc2)c(=O)c2cc(F)c(N3CCC(C(N)=O)CC3)cc21`, for which the figures for the IC50 in [1], in data set [10] and in data set [14] were 1450 nM, 40800 nM and 780 nM, respectively. Also, the result (in [4]; in the data set on Trypanosoma brucei [12]; in the data set on Trypanosoma brucei [13]) was Active. Besides, in data set [7] (read-out: logP), the logP is 2.4. In data set [11], the selectivity ratio turned out to be 52.3.
On to `NC(=O)C1CCN(c2cc3c(cc2F)c(=O)c(C(=O)NCc2ccccc2)cn3C2CC2)CC1`, for which the IC50 in data set [1] came out at 1910 nM; in data set [10] it was 51200 nM; in data set [14] it was 1070 nM. The logP in data set [7] (read-out: logP) came out at 2.4. In addition, the selectivity ratio in [11] is 47.9.
